In ChEMBL document CHEMBL1126566, “Studies on analogues of classical antifolates bearing the naphthoyl group in place of benzoyl in the side chain” (J Med Chem, 1993):
Where a chain is given by its changes, count along the chain named.

Legend:
[1] = target: T1, Dihydrofolate reductase (Mus musculus, UniProt P00375); assay: Inhibitory activity of Dihydrofolate reductase in L1210 cells; assay type: cell-based
T1 sequence (P00375 whole entry): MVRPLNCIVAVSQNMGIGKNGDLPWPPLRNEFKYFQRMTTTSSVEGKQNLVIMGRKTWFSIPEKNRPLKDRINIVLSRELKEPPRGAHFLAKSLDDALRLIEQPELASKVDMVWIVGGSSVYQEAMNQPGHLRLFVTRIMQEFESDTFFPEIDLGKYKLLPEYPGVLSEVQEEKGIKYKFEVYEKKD

[2] = test system: HL-60; assay: Tested for the ability to inhibit growth in vitro against HL60; assay type: functional, cell-based; details: Homo sapiens
[3] = test system: CCRF-CEM; assay: (§1) Percent inhibition of Folyl-polyglutamate synthase from CCRF-CEM cells; assay type: cell-based; set-up: concentration or dose not given beside the values; details: Homo sapiens, dose or concentration not given here
How it was run: (§2)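 FPGS was partially purified from CCRF-CEM cells by (NH₄)₂SO₄ fractionation and gel sieving, with no detectable γ-glutamyl hydrolase. Product was separated on DEAE-cellulose. Percent inhibition is reported.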

[4] = test system: L1210; assay: Tested for the ability to inhibit growth in vitro against L1210; assay type: functional, cell-based; details: Mus musculus
[5] = test system: CCRF S-180; assay: Tested for the ability to inhibit growth in vitro against S180; assay type: functional, cell-based; details: Mus musculus
[6] = test system: L1210; assay: Tested for transport into L1210 cells measured as cell influx; assay type: functional, cell-based, Mus musculus
[7] = Activity relative to saturating aminopterine at 100 uM against CCRF-CEM Folyl-polyglutamate synthetase; assay type: ADME; details: human
How it was run: (§3)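 FPGS from CCRF-CEM cells: freeze-thawed lysates fractionated by (NH₄)₂SO₄ (0–40% saturation pellet) and gel sieving, stored at –90 °C in 20% glycerol, free of detectable γ-glutamyl hydrolase. Product was separated on DEAE-cellulose minicolumns. Run in duplicate or triplicate, and each experiment was repeated at least once.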

[8] = test system: Folyl-polyglutamate synthase; assay: Michaelis-Menten constant was determined against CCRF-CEM Folyl-polyglutamate synthase; assay type: ADME; details: human, folylpolyglutamate synthase from CCRF-CEM cells; how it was run: as §3
[9] = target: T2, Folylpolyglutamate synthase, mitochondrial (Mus musculus) (UniProt P48760); assay: Specific activity of L1210 Folyl-polyglutamate synthase
T2 sequence (whole entry): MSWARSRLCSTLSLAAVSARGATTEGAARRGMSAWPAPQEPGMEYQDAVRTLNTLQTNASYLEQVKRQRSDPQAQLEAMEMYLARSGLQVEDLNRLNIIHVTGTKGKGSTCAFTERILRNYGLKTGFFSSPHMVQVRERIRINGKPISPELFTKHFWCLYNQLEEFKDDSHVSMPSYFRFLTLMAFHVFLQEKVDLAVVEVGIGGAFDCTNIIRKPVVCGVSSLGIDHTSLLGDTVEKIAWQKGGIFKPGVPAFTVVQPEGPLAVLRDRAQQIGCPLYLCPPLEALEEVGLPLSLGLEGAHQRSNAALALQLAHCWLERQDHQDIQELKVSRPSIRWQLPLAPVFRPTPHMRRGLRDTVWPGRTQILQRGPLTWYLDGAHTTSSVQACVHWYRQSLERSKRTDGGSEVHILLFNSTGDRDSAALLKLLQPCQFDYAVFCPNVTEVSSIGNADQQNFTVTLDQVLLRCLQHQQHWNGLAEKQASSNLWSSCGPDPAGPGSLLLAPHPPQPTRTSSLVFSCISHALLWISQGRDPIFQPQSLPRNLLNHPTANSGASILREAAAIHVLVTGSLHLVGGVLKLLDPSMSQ
How it was run: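 FPGS from L1210 cells was assayed by [³H]glutamate ligation, like the human enzyme assay. Each folate substrate was at 100 μM, and only specific activity was measured.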

[10] = target: T3, Dihydrofolate reductase (Pneumocystis carinii, UniProt P16184); assay: Tested for inhibition against Dihydrofolate reductase from Pneumocystis carinii
T3 sequence (P16184 whole entry): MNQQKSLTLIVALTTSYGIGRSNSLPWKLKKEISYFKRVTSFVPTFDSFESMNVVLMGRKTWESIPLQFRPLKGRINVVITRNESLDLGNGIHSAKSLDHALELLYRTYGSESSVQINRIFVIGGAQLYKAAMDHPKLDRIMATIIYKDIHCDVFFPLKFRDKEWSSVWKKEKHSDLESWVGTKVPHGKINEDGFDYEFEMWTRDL

[11] = test system: Mus musculus; assay: Antitumor activity against E0771 mammary adenocarcinoma in mice at 6 mg/kg(5 days) was determined and […] at day 7 was reported; assay type: functional
How it was run: (§4)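 E0771 mammary adenocarcinoma implanted in mice, five mice per group. Treatment was given daily for 5 days, starting day 3 after implantation. Tumor volume was calculated as 4/3πr³ and averaged on days 7, 10 and 14. T/C (%) is the treated/control tumor volume. Toxic deaths were recorded.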

[12] = test system: Mus musculus; assay: Antitumor activity against E0771 mammary adenocarcinoma in mice at 6 mg/kg(5 days) was determined and tumor volume at day 14 was reported; toxic indicates 4 toxic deaths; assay type: organism-based; set-up: dose 6 mg/kg; details: in vivo, 120 h; how it was run: as §4
[13] = test system: Mus musculus; assay: Antitumor activity against E0771 mammary adenocarcinoma in mice at 6 mg/kg(5 days) was determined and tumor volume at day 10 was reported; assay type: functional
How it was run: (§5)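 Mice bearing implanted E0771 mammary adenocarcinoma, five per test group. Dosing was daily for 5 days, starting on day 3 after implantation. Tumor volume (mm³) was calculated as 4/3πr³ and is also expressed as treated/control (%).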

[14] = test system: Mus musculus; assay: Antitumor activity against E0771 mammary adenocarcinoma in mice at 3 mg/kg(5 days) was determined and […] at day 14 was reported; assay type: functional; how it was run: as §4
[15] = test system: Mus musculus; assay: Antitumor activity against E0771 mammary adenocarcinoma in mice at 3 mg/kg(5 days) was determined and tumor volume at day 14 was reported; assay type: functional; how it was run: as §5
[16] = test system: Mus musculus; assay: Antitumor activity against E0771 mammary adenocarcinoma in mice at 6 mg/kg(5 days) was determined and […] at day 10 was reported; assay type: functional; how it was run: as §4
[17] = test system: Mus musculus; assay: Antitumor activity against E0771 mammary adenocarcinoma in mice at 3 mg/kg(5 days) was determined and […] at day 7 was reported; assay type: functional; how it was run: as §4
[18] = as §1; assay type: cell-based, Homo sapiens; how it was run: as §2
[19] = test system: Mus musculus; assay: Antitumor activity against E0771 mammary adenocarcinoma in mice at 6 mg/kg(5 days) was determined and […] at day 14 was reported; toxic indicates 4 toxic deaths; assay type: organism-based; set-up: dose 6 mg/kg; details: in vivo, 120 h; how it was run: as §4
[20] = test system: Mus musculus; assay: Antitumor activity against E0771 mammary adenocarcinoma in mice at 3 mg/kg(5 days) was determined and tumor volume at day 7 was reported; assay type: functional; how it was run: as §5
[21] = test system: Mus musculus; assay: Antitumor activity against E0771 mammary adenocarcinoma in mice at 3 mg/kg(5 days) was determined and […] at day 10 was reported; assay type: functional; how it was run: as §4
[22] = test system: Mus musculus; assay: Antitumor activity against E0771 mammary adenocarcinoma in mice at 6 mg/kg(5 days) was determined and tumor volume at day 7 was reported; assay type: functional; how it was run: as §5
[23] = test system: Mus musculus; assay: Antitumor activity against E0771 mammary adenocarcinoma in mice at 3 mg/kg(5 days) was determined and tumor volume at day 10 was reported; assay type: functional; how it was run: as §5
[24] = test system: Mus musculus; assay: Antitumor activity against E0771 mammary adenocarcinoma in mice at 100 mg/kg(5 days) was determined and tumor volume at day 14 was reported; assay type: functional; how it was run: as §5
[25] = test system: Mus musculus; assay: Antitumor activity against E0771 mammary adenocarcinoma in mice at 150 mg/kg(5 days) was determined and […] at day 10 was reported; assay type: functional
[26] = test system: Mus musculus; assay: Antitumor activity against E0771 mammary adenocarcinoma in mice at 150 mg/kg(5 days) was determined and tumor volume at day 7 was reported; assay type: functional; how it was run: as §5
[27] = test system: Mus musculus; assay: Antitumor activity against E0771 mammary adenocarcinoma in mice at 100 mg/kg(5 days) was determined and tumor volume at day 7 was reported; assay type: functional; how it was run: as §5
[28] = Ratio of Vmax and Km against CCRF-CEM Folyl-polyglutamate synthetase; assay type: ADME; details: human
How it was run: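 Substrate assay with CCRF-CEM FPGS. Analogue replaced aminopterin at 0–100 μM (0–200 μM for one analogue). Buffer held 5 mM ATP, 10 mM MgCl₂, 4 mM L-[³H]Glu, pH 8.4, 37 °C. Ligated glutamate was separated on DEAE-cellulose. Assays were run in duplicate or triplicate within linear enzyme and time ranges, and each experiment was repeated. Vmax (relative to aminopterin) and Km give V/K.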

[29] = test system: Mus musculus; assay: Antitumor activity against E0771 mammary adenocarcinoma in mice at 100 mg/kg(5 days) was determined and […] at day 14 was reported; assay type: functional
[30] = test system: Mus musculus; assay: Antitumor activity against E0771 mammary adenocarcinoma in mice at 150 mg/kg(5 days) was determined and tumor volume at day 14 was reported; assay type: functional; how it was run: as §5
[31] = test system: Mus musculus; assay: Antitumor activity against E0771 mammary adenocarcinoma in mice at 150 mg/kg(5 days) was determined and tumor volume at day 10 was reported; assay type: functional; how it was run: as §5
[32] = test system: Mus musculus; assay: Antitumor activity against E0771 mammary adenocarcinoma in mice at 100 mg/kg(5 days) was determined and […] at day 10 was reported; assay type: functional
[33] = target: T4, Dihydrofolate reductase (Rattus norvegicus, UniProt Q920D2); assay: Tested for inhibition against rat liver DHFR (dihydrofolate reductase)
T4 sequence (Q920D2 whole entry): T1 sequence (P00375 whole entry) with P27L, R85Q, R99K, I115V, G155E, V170I

[34] = test system: Mus musculus; assay: Antitumor activity against E0771 mammary adenocarcinoma in mice at 150 mg/kg(5 days) was determined and […] at day 14 was reported; assay type: functional
[35] = test system: Mus musculus; assay: Antitumor activity against E0771 mammary adenocarcinoma in mice at 150 mg/kg(5 days) was determined and […] at day 7 was reported; assay type: functional
[36] = test system: Mus musculus; assay: Antitumor activity against E0771 mammary adenocarcinoma in mice at 100 mg/kg(5 days) was determined and tumor volume at day 10 was reported; assay type: functional; how it was run: as §5
[37] = test system: Mus musculus; assay: Antitumor activity against E0771 mammary adenocarcinoma in mice at 100 mg/kg(5 days) was determined and […] at day 7 was reported; assay type: functional
[38] = species on record: Homo sapiens
[39] = target: T3, Dihydrofolate reductase; assay: Tested for inhibition against Pneumocystis carinii DHFR (dihydrofolate reductase)

Compound | Ki [1] [nM] | IC50 [2] [nM] | inhibition [3] [%] | IC50 [4] [nM] | IC50 [5] [nM] | Ki [6] [nM] | Relative Vmax [7] | Specific activity (pM hr-1 (mg of protein)-1) [9] | further results
Nc1nc(N)c2cc(CNc3ccc(C(=O)NC(CCC(=O)O)C(=O)O)c4c3CCCC4)cnc2n1 (centres undefined) | 0.0131 | 17 | 16 | 16 | 33 | 600 | 0.01 | – | –
Nc1nc(N)c2nc(CNc3ccc(C(=O)N[C@@H](CCC(=O)O)C(=O)O)cc3)cnc2n1 [AMINOPTERIN] | – | – | – | – | – | – | 1 | 1.91 | Km [8]: 4.1 µM
CN(Cc1cnc2nc(N)nc(N)c2c1)c1ccc(C(=O)NC(CCC(=O)O)C(=O)O)c2ccccc12 (centres undefined) | – | 1.5 | 23 | 2.3 | 1.9 | 780 | – | – | –
Nc1nc(N)c2cc(CNc3ccc(C(=O)NC(CCC(=O)O)C(=O)O)c4ccccc34)cnc2n1 (centres undefined) | 0.00365 | 1.4 | 21 | 4.2 | 3.9 | 1520 | 0.01 | – | IC50 [10]: 0.00053 nM
Cc1c(CNc2ccc(C(=O)NC(CCC(=O)O)C(=O)O)c3ccccc23)cnc2nc(N)nc(N)c12 (centres undefined) | 0.00508 | 0.74 | – | 3.9 | 3.8 | 1310 | 0.02 | – | T/C [11]: 39%; Tumor volume [12]: Toxic; Tumor volume [13]: 42 mm**3; T/C [14]: 60%; Tumor volume [15]: 1048 mm**3; T/C [16]: 7%; T/C [17]: 51%; IC50 [18]: 69000 nM; T/C [19]: Toxic; Tumor volume [20]: 113 mm**3; T/C [21]: 68%; Tumor volume [22]: 87 mm**3; Tumor volume [23]: 421 mm**3
Nc1nc(N)c2nc(CNc3ccc(C(=O)NC(CCC(=O)O)C(=O)O)c4ccccc34)cnc2n1 (centres undefined) | 0.00455 | 4.6 | 12 | 6 | 5.9 | 920 | 0.03 | 0.41 | –
Nc1nc(N)c2cc(CNc3ccc(C(=O)NC(CCC(=O)O)C(=O)O)c4ccccc34)ccc2n1 (centres undefined) | 0.0052 | 0.65 | – | 6.1 | 3.9 | 900 | – | – | –
CN(Cc1cnc2nc(N)nc(N)c2n1)c1ccc(C(=O)NC(CCC(=O)O)C(=O)O)c2ccccc12 (centres undefined) | 0.00522 | 3.3 | 3 | 9 | 9.3 | 1040 | 0.27 | 0.18 | Tumor volume [24]: 839 mm**3; T/C [25]: 23%; Tumor volume [26]: 62 mm**3; Tumor volume [27]: 82 mm**3; V/K [28]: 0.0033; T/C [29]: 48%; Tumor volume [30]: 493 mm**3; Tumor volume [31]: 144 mm**3; T/C [32]: 43%; IC50 [33]: 0.0025 nM; T/C [34]: 28%; T/C [35]: 28%; Tumor volume [36]: 268 mm**3; T/C [37]: 37%; Km [38]: 82 µM; IC50 [39]: 0.00019 nM
